Hits are enriched below; roughly 3.9% of the tested compounds scored in any of these assays.
HSF-1 act: increases HSF-1 driven luciferase reporter signal. NIH3T3-HGL HSF-1 luciferase reporter, MG132, 8 h; 100% = twice DMSO control signal. activation, % at 9 µM. 1.7% of 300,000 active;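 active = mean replicate activation of at least 50% with a set share of replicates each reaching 50%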;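 also: 0% = median of the neutral control wells and 100% = twice that signal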
FID counter: displaces DNA intercalator in HCV helicase counter-screen. 0.17% of 290,000 active. inhibition, % at 7.9 µM. DNA fluorescent intercalator displacement, fluorescence; in the data active = inhibition above about 37%;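 also: 0% = vehicle and 100% = reference compound; higher means more ethidium bromide displaced from hairpin DNA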
NS3 helicase inh: blocks Hepatitis C virus NS3 helicase unwinding; NS3 helicase DNA unwinding, Cy5 molecular beacon fluorescence; inhibition, % at 10.9 µM; 0.56% of 290,000 active; AID 1800;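 active = inhibition above the mean of all tested compounds plus 3 SD, set per campaign, cut at about 35% in these data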;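 also: 0% = DMSO wells and 100% = thioflavine S control wells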
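System: HCV NS3 helicase fragment; control set: DMSO and thioflavine S; technique: Cy5 fluorescence at 0 and 60 min, beacon hairpin quenching; reagent: beacon DNA duplex substrate plus ATP; replicates: singlicate; schedule: 1 h reaction at 25 °C, ATP-initiated; medium: MOPS buffer pH 6.5 with MgCl2, DTT, Tween20, BSA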
core dimer inh: blocks dimerization of HCV core protein; AID 1899; 0.33% of 300,000 active; TR-FRET GST/Flag-core106 dimerization, 1536-well; inhibition, % at 5 µM;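 active = inhibition above the mean of all tested compounds plus 3 SD, set per screening campaign, cut at about 45% in these data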
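Test system: GST/Flag-tagged HCV core106 proteins; Medium: KF-containing HEPES buffer, pH 7.45, DTT, CHAPS, BSA; Times: compound-protein-antibody incubation 4 h at 22.5 °C; Detection: TR-FRET 671 and 617 nm emission; Benchmarks: wells lacking GST-core106 and wells with excess unlabelled core106.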
HSF1 inh: HSF1 inhibition; activity change, negative = inhibition, % at 7.5 µM (by protocol); AID 2098; NIH3T3-HGL HSE-luciferase, MG132-induced, luminescence 8 h; stronger effect = lower value; 0.77% of 300,000 active;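 active = more than half of replicate wells show activity change below -50%, luminescence cut by over half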;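 also: luciferase reports HSF-1 transcriptional activity via heat shock element; 0% = median of DMSO wells and -100% = zero luminescence signal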
HSP90 inh: blocks HSP90-mediated luciferase refolding in reticulocyte lysate | Rabbit reticulocyte lysate, luciferase refolding luminescence, 3 h | inhibition, % at 5.6 µM | 0.91% of 290,000 active | AID 1789;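 active = inhibition above the screen-wide mean plus 3 SD, computed separately per campaign, cut at about 16% in these data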;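 also: 0% = DMSO wells and 100% = 60 µM geldanamycin wells; inhibitors lower the luminescence because luciferase stays unfolded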
The depositor's hits bear a star.

What do the screens show for `CC1(C(=O)NCCCNc2ncc(C(F)(F)F)cc2Cl)C=CC2(CCCCC2)N1C(=O)c1ccccc1` (centres undefined)?
HSF-1 act: -77; HSF1 inh: -69*

What do the screens show for `COc1ccc(C(C[N+](=O)[O-])c2c(-c3ccccc3)cc3ccccn23)cc1OC` (centres undefined)?
HSF-1 act: 28; FID counter: -7; NS3 helicase inh: 0; core dimer inh: 15; HSF1 inh: 24; HSP90 inh: 3

Results for COc1ccc(NC(=O)COc2ccc(-c3nn(C)c(=O)c4ccccc34)cc2)cc1 ?
HSF-1 act: -86; FID counter: -17; NS3 helicase inh: 12; core dimer inh: 10; HSF1 inh: -83*; HSP90 inh: 3

Results for CCCCn1c(N)c(N(CC(C)C)C(=O)c2cccc(S(=O)(=O)N3CCCCC3)c2)c(=O)[nH]c1=O ?
HSF-1 act: -77; core dimer inh: -1; HSF1 inh: -71*

What do the screens show for `CCc1c(C)sc(NC(=O)c2ccoc2C)c1C(N)=O`?
HSF-1 act: -9; FID counter: -8; NS3 helicase inh: 16; core dimer inh: 5; HSF1 inh: 4; HSP90 inh: -4

How did O=C1C2CC=CCC2C(=O)N1c1ccc(NCCc2ccccc2)c([N+](=O)[O-])c1 (centres undefined) do in these assays?
HSF-1 act: 70*; FID counter: 0; NS3 helicase inh: -4; core dimer inh: 9; HSF1 inh: 35; HSP90 inh: -1

How did O=C(C1CCN(c2nnc(N3CCCC3=O)s2)CC1)N1CCN(Cc2ccc3c(c2)OCO3)CC1 do in these assays?
FID counter: -15; NS3 helicase inh: -8; HSP90 inh: 33*

How did Cc1cccc(Sc2ccc([N+](=O)[O-])cn2)c1 do in these assays?
HSF-1 act: -7; FID counter: 4; NS3 helicase inh: 6; core dimer inh: -2; HSF1 inh: -5; HSP90 inh: -2

How did CCC(=O)N(C1=C(NC(C)C)C(=O)c2ccccc2C1=O)C(C)C do in these assays?
HSF-1 act: -32; FID counter: -5; NS3 helicase inh: -2; core dimer inh: -1; HSF1 inh: -11; HSP90 inh: -2

Results for O=C(O)c1ccc(N=Nc2c(O)[nH]c3ccccc23)cc1 ?
HSF-1 act: -33; FID counter: -8; NS3 helicase inh: 9; core dimer inh: -16; HSF1 inh: -30; HSP90 inh: 41*

How did Cc1ccc(-c2cc(C(=O)N3CCN(c4ncccn4)CC3)c3cc(Br)ccc3n2)o1 do in these assays?
HSF-1 act: 76*; FID counter: -31; NS3 helicase inh: 26; core dimer inh: 41; HSF1 inh: 47; HSP90 inh: 4

How did C/C(=N\NC(=O)c1c(C)nc2ccccn12)c1ccc(C(C)(C)C)cc1 do in these assays?
HSF-1 act: -62; FID counter: -17; NS3 helicase inh: -4; core dimer inh: -8; HSF1 inh: -55*; HSP90 inh: 2

Results for CSc1ncc(C(=O)Nc2cc(C)ccc2C)c(C)n1 ?
HSF-1 act: -15; FID counter: -3; NS3 helicase inh: 6; HSF1 inh: -1; HSP90 inh: -1

How did COc1cc(O)sc1C=Nc1ccc(Cl)cc1Cl do in these assays?
HSF-1 act: 25; FID counter: 5; NS3 helicase inh: 0; core dimer inh: 14; HSF1 inh: 14; HSP90 inh: 2

How did O=C1C2CC=CCC2C(=O)N1c1ccc(NCCc2ccccc2F)c([N+](=O)[O-])c1 (centres undefined) do in these assays?
HSF-1 act: 64*; FID counter: 3; NS3 helicase inh: -6; core dimer inh: 11; HSF1 inh: 37; HSP90 inh: -6

What do the screens show for `CS(=O)(=O)c1ccc(NC(=O)CCN2C(=O)C3CCCCC3C2=O)cc1` (centres undefined)?
HSF-1 act: 2; core dimer inh: -2; HSF1 inh: -2

Results for Cc1ccc2c(C)c(C(=O)NCCN3CCOC3=O)oc2c1C ?
HSF-1 act: -20; FID counter: -23; NS3 helicase inh: -1; core dimer inh: -10; HSF1 inh: -2; HSP90 inh: 1

High-throughput results as filed in PubChem BioAssay.
